From PubChem BioAssay
M4 ag – human M4 muscarinic receptor agonists, primary screen, CHO-K1 cells, Fluo-8 calcium fluorescence | Muscarinic acetylcholine receptor M4 (Homo sapiens), P08173 | CHO-K1 hM4/Gqi5; vehicle 0%, full acetylcholine response 100% | activation, % at 3 µM | 360,000 compounds, 0.14% hits;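 active means activation above the run mean over all test wells plus 3 SD, cut at about 32% in these data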;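 further: peak over basal fluorescence ratio per well then scaled between controls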
M5 PAM – human M5 muscarinic receptor positive allosteric modulators, primary screen, CHO-K1 cells, Fluo-8 calcium fluorescence; Muscarinic acetylcholine receptor M5 (Homo sapiens), P08912; 360,000 compounds, 0.3% hits; activation, % at 3 µM; CHO-K1 hM5, ACh EC20 PAM; 0% = ACh EC20, 100% = ACh EC100;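 active means activation above the run cutoff, the mean activation of all test compounds plus 3 SD, cut at about 18% in these data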
Target sequence (P08912 whole entry, looked up): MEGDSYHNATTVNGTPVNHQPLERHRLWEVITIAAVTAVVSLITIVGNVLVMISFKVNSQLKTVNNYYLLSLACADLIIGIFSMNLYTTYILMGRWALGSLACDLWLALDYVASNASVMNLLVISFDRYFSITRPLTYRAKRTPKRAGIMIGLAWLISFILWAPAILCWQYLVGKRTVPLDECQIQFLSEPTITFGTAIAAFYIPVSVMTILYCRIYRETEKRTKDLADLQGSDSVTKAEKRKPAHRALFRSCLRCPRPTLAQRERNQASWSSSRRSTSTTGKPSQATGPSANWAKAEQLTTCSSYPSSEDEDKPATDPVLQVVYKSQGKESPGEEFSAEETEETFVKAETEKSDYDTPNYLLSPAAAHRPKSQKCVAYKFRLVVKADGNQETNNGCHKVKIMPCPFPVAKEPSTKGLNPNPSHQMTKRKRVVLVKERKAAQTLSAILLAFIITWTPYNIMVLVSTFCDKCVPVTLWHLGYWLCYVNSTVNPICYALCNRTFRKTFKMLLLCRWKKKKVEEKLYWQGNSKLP
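Measured by: Fluo-8 calcium fluorescence; material: human M5 receptor in CHO-K1 cells; schedule: Post-acetylcholine fluorescence recording 140 s; benchmarks: low control EC20 acetylcholine (0%), high control EC100 acetylcholine (100%); read-out: Max/basal fluorescence ratio as % of EC20–EC100 ACh window; compound: single dose, 3 µM nominal final test concentration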
CHRM4 PAM – human M4 muscarinic receptor positive allosteric modulators, primary screen, CHO-K1 cells, Fluo-8 calcium fluorescence. 360,000 compounds, 0.4% hits. Muscarinic acetylcholine receptor M4 (Homo sapiens), P08173. activation, % at 3 µM. CHO-K1 hM4/Gqi5, ACh EC20; 0% = ACh EC20, 100% = maximal ACh. AID 624126, 2012;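 active means activation above its plate's cutoff, the mean activation of sample wells plus 3 SD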
M5 ag – human M5 muscarinic receptor agonists, primary screen, CHO-K1 cells, Fluo-8 calcium fluorescence. Muscarinic acetylcholine receptor M5 (Homo sapiens), P08912. CHO-K1 hM5 cells; 0% DMSO wells, 100% maximal acetylcholine response. activation, % at 3 µM. 360,000 compounds, 0.19% hits. AID 624037, 2012;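 active means activation above the run's mean over test compounds plus 3 SD, cut at about 23% in these data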;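 further: signal is peak over basal fluorescence ratio across the kinetic read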
CHRM5 antagonist – human M5 muscarinic receptor antagonists, primary screen, CHO cells, Fluo-8 calcium fluorescence; AID 624040, 2012; CHO-hM5 cells, ACh EC80; inhibition, % at 3 µM; Muscarinic acetylcholine receptor M5 (Homo sapiens), P08912; 360,000 compounds, 0.59% hits;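 active means inhibition above a per-plate cutoff, the mean of that plate's test compounds plus 3 SD, cut at about 27% in these data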
CHRM4 antagonist – human M4 muscarinic receptor antagonists, primary screen, CHO cells, Fluo-8 calcium fluorescence; Muscarinic acetylcholine receptor M4 (Homo sapiens), P08173; CHO-hM4 cells, ACh EC80; inhibition, % at 3 µM; 360,000 compounds, 0.73% hits; AID 624125, 2012;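 active means inhibition above its plate's cutoff, the mean inhibition of sample wells plus 3 SD, cut at about 27% in these data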
Numbers stand for hits; - = inactive. A selection: hits, their analogues and other compounds. The true share with any hit is near 1.9%.

SMILES	M4 ag	M5 PAM	CHRM4 PAM	M5 ag	CHRM5 antagonist	CHRM4 antagonist
CCc1ccc(NC(=O)CNC(=O)[C@@H]2Cc3ccccc3CN2C(=O)OC(C)(C)C)cc1	-	-	-	-	-	-
COc1ccc(S(=O)(=O)NCC2CCCN(CC(C)(C)C)C2)cc1 (stereo unspecified)	-	-	-	-	-	-
O=C(Oc1ccc(Br)cc1C(=S)N1CCCC1)c1ccccc1Cl	-	20	-	-	-	-
Cc1csc(NC(=O)C2CC(=O)N(c3ccc4c(c3)OCCO4)C2)n1 (stereo unspecified)	-	-	-	-	-	-
CC(C)CC1C(=O)N(Cc2cn(CC3CCCCC3)nn2)CCS(=O)(=O)N1Cc1ccc(-c2cccc(CO)c2)cc1 (stereo unspecified)	-	-	-	-	-	-
O=C(C=Cc1ccccc1)c1cccs1	-	-	-	-	-	-
O=C(c1cnn2c(C(F)F)cc(C3CC3)nc12)N1CCc2ccccc2C1	-	-	-	-	-	-
Cc1cc(=O)[nH]c2cc(Cl)ccc12	-	-	-	-	-	-
O=C1N[C@@H](c2ccccc2)COC(=O)[C@H](Cc2ccc(F)cc2)C/C=C\C[C@H]1CC(=O)N(CCO)Cc1ccccc1	-	18	-	-	-	-
O=C(NCCc1cnc[nH]1)c1ccc(-c2ccccc2)cc1	-	-	-	-	-	-
COc1ccc(CN2CCC(C(=O)c3cccc(Cl)c3)CC2)cc1	-	-	-	-	-	-
CCC(=O)N1CCc2cc(S(=O)(=O)CCC(=O)N3CCN(c4ccc(Cl)cc4)CC3)ccc21	-	-	-	-	28	-
O=C(CSc1nc2ccc(NC(=O)CSc3nnnn3Cc3ccccc3)cc2s1)Nc1ccccc1	-	-	-	-	-	-
Cc1ccc(CNc2ncc(-c3ccc4c(c3)OCO4)n2C)cc1	-	-	-	-	-	28
Clc1ccccc1OCCNc1nc(NCC2CC2)nc2ccsc12	-	-	-	-	30.0	-
CCn1c(NC(=O)c2ccccc2F)c(-c2cccs2)c(=O)c2ccccc21	-	-	-	-	-	29
COc1ccc(C(=O)NNC(=S)NC(=O)c2ccc(F)cc2)cc1Br	93	-	-	68	-	-
C(=C\c1ccco1)/C1=NN(c2ccccc2)C(c2ccco2)C1 (stereo unspecified)	-	-	-	-	-	-
Cc1cccc(C(=O)NNC(=S)NC(=O)c2ccccc2)c1	118	-	-	57	-	-
Cn1nc(C(C)(C)C)cc1NC(=O)Nc1cc(Cl)cc(Cl)c1	-	-	-	-	34	-
CC1CCCCN1S(=O)(=O)c1ccc([N+](=O)[O-])cc1 (stereo unspecified)	-	-	-	-	-	29
CC(C)=CCn1c2ccc(NC(=S)NC3CC3)cc2c(=O)n1C	-	-	-	-	-	-
COc1cc(C(=O)NCc2ccccc2)ccc1OC(F)F	-	-	-	-	-	-
O=C(/C=C/c1cn(-c2ccccc2)nc1-c1ccccc1)Nc1ccc(C(=O)O)cc1	-	-	-	-	-	71.5
CCCC(c1nnnn1Cc1ccco1)N1CCN(C(=O)c2ccco2)CC1 (stereo unspecified)	-	-	20	-	-	-
SMILES	M4 ag	M5 PAM	CHRM4 PAM	M5 ag	CHRM5 antagonist	CHRM4 antagonist
COc1ccc(OC)c(-c2cc(C(=O)N/N=C/c3ccc(F)cc3)c3ccccc3n2)c1	-	-	-	-	-	-
Cc1cc(C)nc(Nc2nc3ccccc3o2)n1	-	-	-	-	-	-
CCCC1(C(=O)OCC)NC(c2cc(OC)c(OC)c(OC)c2)C2C(=O)N(CC)C(=O)C21 (stereo unspecified)	-	-	35	-	-	-
O=C(NCc1ccc(F)cc1)N1CCN(C(=O)c2ccccc2)CC1	-	-	-	-	-	-
CCN(CC(=O)Nc1ccc2c(c1)OCCO2)C(=O)/C=C/c1cccc(Br)c1	-	-	-	-	-	-
O=[N+]([O-])c1ccc(N2CCN(C(=S)Nc3ccc(F)cc3)CC2)cc1	-	-	-	-	-	-
CCOC(=O)C1(Cc2ccccc2)CCN(Cc2cccc(OC)c2O)CC1	-	-	-	-	-	-
CCN1CCN(C2=C(NS(=O)(=O)c3ccc(NC(C)=O)cc3)C(=O)c3ccccc3C2=O)CC1	-	-	-	-	-	-
O=S(=O)(c1ccc(Cl)cc1)N1CCN(C2CCN(Cc3ccccc3)CC2)CC1	-	-	-	-	-	-
CN(c1ccccc1)S(=O)(=O)c1cccc(C(=O)NC2CCCCC2)c1	-	-	-	-	-	-
O=S(=O)(Nc1cccc(-c2cn3c(n2)SCC3)c1)c1ccc(F)cc1F	-	-	-	-	-	-
CCOC(=O)/C(C#N)=C/C=C1\C=Cc2ccccc2N1CC	-	-	-	-	-	-
Cc1nnc(N(CCC#N)CCC#N)s1	-	-	-	-	-	-
c1ccc(CCCN2CCOCC2)cc1	-	-	17.2	-	-	-
CC1CC(=Cc2ccc(N)cc2)C(=O)O1 (stereo unspecified)	-	-	-	-	-	-
CCCCN(C)C(=O)c1sc(=O)n(Cc2ccccc2C#N)c1C	-	-	-	-	-	-
COC(/C(=N/O)c1ccc(Cl)cc1)c1ccccc1 (stereo unspecified)	-	-	-	-	29	28
c1ccc(-c2noc(-c3ccno3)n2)nc1	-	-	-	-	-	-
CN(c1ccccc1)S(=O)(=O)c1cccc(NS(=O)(=O)c2cccc(C(=O)O)c2)c1	-	23	-	-	-	-
CCn1c(SCC(=O)NNC(=O)c2ccc(C)cc2)nnc1C(C)C	-	-	15	-	-	-
COc1cccc(NC(=O)CN(C)C(=O)c2ccc(Cl)c(S(=O)(=O)N3CCCCCC3)c2)c1	-	-	-	-	-	-
Cn1cc(Cl)c(C(=O)OCC(=O)Nc2ccccc2)n1	-	-	-	-	47	-
O=C(Nc1ccc(Cl)c(Cl)c1)O/N=C/c1ccncc1	-	-	-	-	32	-
Cc1ccc(N2C(=O)CS(=O)C(c3ccccc3)C2=O)cc1C (stereo unspecified)	-	-	-	-	28.3	-
